This note sets out measurements from PubChem BioAssay AID493088 (Southern Research Specialized Biocontainment Screening …, 2011).

The subject of this experiment is HEp-2 RSV Long CPE inhibition, luminescence. Nature of the experiment: RSV cytopathic effect inhibition, dose response, cell-based, HEp-2, RSV Long, synthesized compounds, set 5 (AID 493088). In outline:
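Compound dosing: 8-point twofold dilution series, 0.39–50 µM final, 0.5% DMSO; test system: RSV Long-infected HEp-2 cells; reagent: RSV Long, MOI 0.45; benchmarks: cell-only and virus-only wells; times: 6-day incubation of infected, compound-treated cells at 37 °C; repeats: triplicates; measured by: luminescence measurement of virus-induced cytopathic effect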
For orientation: Cytopathic effects are the visible damage that an infection or toxin causes in cultured cells.

Active and inactive are the calls of the source.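 Rule for the calls: active = compounds blocking at least half of the virus-caused cell damage in the dose series; inactive = the rest.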

Usually IC50 stands for the concentration at which inhibition is half-maximal. Regarding `CCOC(=O)c1ccc2[nH]c3c(c2c1)CN(C)CC3`, the IC50 is 28.4 µM.

Regarding `CC(=O)c1ccccc1NC(=O)[C@@H]1CCCN1S(=O)(=O)c1cccc2cccnc12`, the IC50 is > 50 µM (inactive).

Take `Cc1ncccc1NC(=O)[C@@H]1CCCN1S(=O)(=O)c1cccc2cccnc12`: the IC50 was > 50 µM (inactive).

For the molecule `CCc1ccccc1NC(=O)[C@@H]1CCCN1S(=O)(=O)c1cccc2cccnc12`, the half-maximal inhibitory concentration (IC50) was 16.2 µM. On to `COCCCNC(=O)c1ccc(Cn2c(=O)c3ccccc3n(Cc3ccc(C)cc3)c2=O)cc1`, for which the IC50 was 1.71 µM.
